In ChEMBL document CHEMBL4138242, “Synthesis and antibacterial evaluation of novel cationic chalcone derivatives possessing broad spectrum antibacterial activity” (Eur J Med Chem, 2018):
Activity calls are given as the source filed them.

Key:
[1] = test system: Escherichia coli; assay: Antibacterial activity against drug-resistant NDM1 producing Escherichia coli clinical isolate CF-15-61 after 16 to 20 hrs by broth microdilution method; assay type: functional
Outline: (§1)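 CLSI broth microdilution in Mueller-Hinton broth. A 4-6 h culture was diluted to about 10⁶ CFU/mL and mixed 1:1 with compound dilutions prepared at 256 to 0.5 µg/mL from aqueous stocks. Plates were incubated at 37 °C for 16-20 h and read visually for MIC. Each concentration was run in duplicate, and the experiment was repeated at least twice. Vancomycin and meropenem were comparators.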

[2] = test system: Escherichia coli; assay: Antibacterial activity against drug-resistant NDM1 producing Escherichia coli clinical isolate EA-14-61 after 16 to 20 hrs by broth microdilution method; assay type: functional; outline: as §1
[3] = test system: Escherichia coli; assay: Antibacterial activity against drug-resistant NDM1 producing Escherichia coli clinical isolate SM-15-84 after 16 to 20 hrs by broth microdilution method; assay type: functional; outline: as §1
[4] = test system: Klebsiella pneumoniae; assay: Antibacterial activity against drug-resistant carbapenemase producing Klebsiella pneumoniae clinical isolate KP-14-45 after 16 to 20 hrs by broth microdilution method; assay type: functional; outline: as §1
[5] = test system: Klebsiella pneumoniae; assay: Antibacterial activity against drug-resistant carbapenemase producing Klebsiella pneumoniae clinical isolate KP-14-5 after 16 to 20 hrs by broth microdilution method; assay type: functional; outline: as §1
[6] = test system: Escherichia coli; assay: Induction of cytoplasmic membrane depolarization in Escherichia coli ATCC 25922 at 10 to 20 ug/ml measured every 2 mins for 12 mins by DiSC35 dye-based fluorescence assay; assay type: functional, organism-based
Outline: (§2)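 Mid-log cells (~10⁸ CFU/mL) were suspended in PBS (S. aureus) or HEPES/glucose/KCl with EDTA (E. coli). They were preloaded with DiSC3(5) for 30 min (S. aureus) or 40 min (E. coli), and baseline fluorescence was read for 8 min. Compound was added to 20 µg/mL final, and fluorescence (ex 622/em 670 nm) was read every 2 min for 12 min. Water served as control.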

[7] = test system: Escherichia coli; assay: Antibacterial activity against drug-resistant NDM1 producing Escherichia coli clinical isolate Ecl-14-59 after 16 to 20 hrs by broth microdilution method; assay type: functional; outline: as §1
[8] = test system: Escherichia coli; assay: Antibacterial activity against drug-resistant NDM1 producing Escherichia coli clinical isolate EC-13-49 after 16 to 20 hrs by broth microdilution method; assay type: functional; outline: as §1
[9] = test system: Staphylococcus aureus; assay: Antibacterial activity against methicillin-resistant Staphylococcus aureus clinical isolate 1105183 cono7 after 16 to 20 hrs by broth microdilution method; assay type: functional; outline: as §1
[10] = test system: Klebsiella pneumoniae; assay: Antibacterial activity against drug-resistant carbapenemase producing Klebsiella pneumoniae clinical isolate KP-14-4 after 16 to 20 hrs by broth microdilution method; assay type: functional; outline: as §1
[11] = test system: Escherichia coli; assay: Antibacterial activity against drug-resistant NDM1 producing Escherichia coli clinical isolate Ecl-14-56 after 16 to 20 hrs by broth microdilution method; assay type: functional; outline: as §1
[12] = test system: Escherichia coli; assay: Antibacterial activity against drug-resistant NDM1 producing Escherichia coli clinical isolate Ecl-14-58 after 16 to 20 hrs by broth microdilution method; assay type: functional; outline: as §1
[13] = test system: Escherichia coli; assay: Induction of inner membrane permeabilization in Escherichia coli ATCC 25922 at 10 to 20 ug/ml measured every 2 mins for 12 mins by propidium iodide staining-based fluorescence assay; assay type: functional, organism-based
Outline: (§3)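 Mid-log cells (~10⁸ CFU/mL) were suspended in PBS (S. aureus) or HEPES/glucose/KCl (E. coli). They were preincubated with propidium iodide for 30 min (S. aureus) or 40 min (E. coli), and baseline fluorescence was read for 8 min. Compound was added to 20 µg/mL final, and fluorescence (ex 535/em 617 nm) was read every 2 min for 12 min.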

[14] = test system: Staphylococcus aureus; assay: Antibacterial activity against methicillin-resistant Staphylococcus aureus clinical isolate 1208143 after 16 to 20 hrs by broth microdilution method; assay type: functional; outline: as §1
[15] = test system: Staphylococcus aureus; assay: Induction of inner membrane permeabilization in Staphylococcus aureus ATCC 29213 at 10 to 20 ug/ml measured every 2 mins for 12 mins by propidium iodide staining-based fluorescence assay; assay type: functional, organism-based; outline: as §3
[16] = test system: Escherichia coli; assay: Antibacterial activity against drug-resistant NDM1 producing Escherichia coli clinical isolate KP-13-58 after 16 to 20 hrs by broth microdilution method; assay type: functional; outline: as §1
[17] = test system: Klebsiella pneumoniae; assay: Antibacterial activity against drug-resistant carbapenemase producing Klebsiella pneumoniae clinical isolate KP-14-3 after 16 to 20 hrs by broth microdilution method; assay type: functional; outline: as §1
[18] = test system: Staphylococcus aureus; assay: Antibacterial activity against methicillin-resistant Staphylococcus aureus clinical isolate 20131012632sau after 16 to 20 hrs by broth microdilution method; assay type: functional; outline: as §1
[19] = Hemolytic activity in sheep RBC after 1 hr; assay type: ADME, cell-based, Ovis aries, Erythrocyte; settings: sheep red blood cells (erythrocytes)
Outline: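 Sheep red blood cells (150 µL suspension) mixed with 50 µL of compound dilutions (5120-10 µg/mL), 1 h at 37 °C, then centrifuged. Supernatant read at 540 nm. Percent hemolysis calculated relative to RBC-only control (0%) and 0.1% Triton X-100 (100%).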

[20] = test system: Klebsiella pneumoniae; assay: Antibacterial activity against drug-resistant carbapenemase producing Klebsiella pneumoniae clinical isolate EC-13-23 after 16 to 20 hrs by broth microdilution method; assay type: functional; outline: as §1
[21] = test system: Staphylococcus aureus; assay: Antibacterial activity against methicillin-resistant Staphylococcus aureus clinical isolate 1-may after 16 to 20 hrs by broth microdilution method; assay type: functional; outline: as §1
[22] = test system: Klebsiella pneumoniae; assay: Antibacterial activity against drug-resistant carbapenemase producing Klebsiella pneumoniae clinical isolate KP-14-8 after 16 to 20 hrs by broth microdilution method; assay type: functional; outline: as §1
[23] = test system: Salmonella enterica; assay: Antibacterial activity against Salmonella enterica ATCC 13076 after 16 to 20 hrs by broth microdilution method; assay type: functional
Outline: (§4)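 Broth microdilution per CLSI. Bacteria grown 4-6 h (about 10⁸ CFU/mL), then diluted to about 10⁶ CFU/mL. Medium: Mueller-Hinton broth, except Luria-Bertani broth for E. coli. Compounds in sterile water, twofold series 256-0.5 µg/mL, mixed 1:1 with inoculum, 37 °C for 16-20 h. MIC is the lowest concentration without visible growth. Duplicate wells; experiment repeated at least twice.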

[24] = test system: Escherichia coli; assay: Antibacterial activity against drug-resistant NDM1 producing Escherichia coli clinical isolate CF-13-61 after 16 to 20 hrs by broth microdilution method; assay type: functional; outline: as §1
[25] = test system: Staphylococcus aureus; assay: Antibacterial activity against methicillin-resistant Staphylococcus aureus clinical isolate 1207007 after 16 to 20 hrs by broth microdilution method; assay type: functional; outline: as §1
[26] = test system: Klebsiella pneumoniae; assay: Antibacterial activity against drug-resistant carbapenemase producing Klebsiella pneumoniae clinical isolate KP-13-55 after 16 to 20 hrs by broth microdilution method; assay type: functional; outline: as §1
[27] = test system: Staphylococcus aureus; assay: Antibacterial activity against methicillin-resistant Staphylococcus aureus clinical isolate 0906202 after 16 to 20 hrs by broth microdilution method; assay type: functional; outline: as §1
[28] = test system: Escherichia coli; assay: Antibacterial activity against drug-resistant NDM1 producing Escherichia coli clinical isolate EC-14-54 after 16 to 20 hrs by broth microdilution method; assay type: functional; outline: as §1
[29] = test system: Staphylococcus aureus; assay: Antibacterial activity against Staphylococcus aureus ATCC 29213 after 16 to 20 hrs by broth microdilution method; assay type: functional; outline: as §4
[30] = test system: Klebsiella pneumoniae; assay: Antibacterial activity against drug-resistant carbapenemase producing Klebsiella pneumoniae clinical isolate KP-14-1 after 16 to 20 hrs by broth microdilution method; assay type: functional; outline: as §1
[31] = test system: Klebsiella pneumoniae; assay: Antibacterial activity against drug-resistant carbapenemase producing Klebsiella pneumoniae clinical isolate KP-13-54 after 16 to 20 hrs by broth microdilution method; assay type: functional; outline: as §1
[32] = test system: Staphylococcus aureus; assay: Antibacterial activity against methicillin-resistant Staphylococcus aureus clinical isolate 1104060 after 16 to 20 hrs by broth microdilution method; assay type: functional; outline: as §1
[33] = test system: Klebsiella pneumoniae; assay: Antibacterial activity against drug-resistant carbapenemase producing Klebsiella pneumoniae clinical isolate KP-13-45 after 16 to 20 hrs by broth microdilution method; assay type: functional; outline: as §1
[34] = test system: Escherichia coli; assay: Antibacterial activity against drug-resistant NDM1 producing Escherichia coli clinical isolate Ecl-13-62 after 16 to 20 hrs by broth microdilution method; assay type: functional; outline: as §1
[35] = test system: Klebsiella pneumoniae; assay: Antibacterial activity against drug-resistant carbapenemase producing Klebsiella pneumoniae clinical isolate KP-14-18 after 16 to 20 hrs by broth microdilution method; assay type: functional; outline: as §1
[36] = test system: Staphylococcus aureus; assay: Induction of cytoplasmic membrane depolarization in Staphylococcus aureus ATCC 29213 at 10 to 20 ug/ml measured every 2 mins for 12 mins by DiSC35 dye-based fluorescence assay; assay type: functional, organism-based; outline: as §2
[37] = test system: Staphylococcus aureus; assay: Antibacterial activity against methicillin-resistant Staphylococcus aureus clinical isolate 0831010 after 16 to 20 hrs by broth microdilution method; assay type: functional; outline: as §1
[38] = test system: Escherichia coli; assay: Antibacterial activity against Escherichia coli ATCC 25922 after 16 to 20 hrs by broth microdilution method; assay type: functional; outline: as §4
[39] = test system: Enterococcus faecalis; assay: Antibacterial activity against Enterococcus faecalis ATCC 29212 after 16 to 20 hrs by broth microdilution method; assay type: functional; outline: as §4
[40] = test system: Escherichia coli; assay: Antibacterial activity against drug-resistant NDM1 producing Escherichia coli clinical isolate 1460 after 16 to 20 hrs by broth microdilution method; assay type: functional; outline: as §1
[41] = test system: Staphylococcus aureus; assay: Antibacterial activity against methicillin-resistant Staphylococcus aureus clinical isolate 20130911034sau after 16 to 20 hrs by broth microdilution method; assay type: functional; outline: as §1
[42] = test system: Klebsiella pneumoniae; assay: Antibacterial activity against drug-resistant carbapenemase producing Klebsiella pneumoniae clinical isolate KP-14-2 after 16 to 20 hrs by broth microdilution method; assay type: functional; outline: as §1

CCCCCCCC[N+](C)(C)CC(=O)Nc1ccc(C(=O)/C=C/c2ccc(F)cc2F)cc1.[Cl-]
4 µg/mL: MIC [1] | MIC [2] | MIC [5] | MIC [7] | MIC [8] | MIC [10] | MIC [11] | MIC [12] | MIC [18] | MIC [22] | MIC [23] | MIC [27] | MIC [31] | MIC [34] | MIC [38] | MIC [40]
0.5 µg/mL: MIC [25] | MIC [37]
16 µg/mL: MIC [3] | MIC [42]
1 µg/mL: MIC [9] | MIC [21] | MIC [41]
8 µg/mL: MIC [4] | MIC [17] | MIC [20] | MIC [26] | MIC [28] | MIC [30] | MIC [32] | MIC [33] | MIC [35]
active: Activity [6] | Activity [13] | Activity [15] | Activity [36]
54 µg/mL: HC50 at 1 h [19]
2 µg/mL: MIC [14] | MIC [16] | MIC [24] | MIC [29] | MIC [39]

CCCCCCCC[N+](C)(C)CC(=O)Nc1ccc(C(=O)/C=C/c2ccco2)cc1.[Cl-]
2 µg/mL: MIC [14] | MIC [25] | MIC [37] | MIC [41] | MIC [42]
32 µg/mL: MIC [3] | MIC [4] | MIC [17] | MIC [26] | MIC [28] | MIC [30] | MIC [32] | MIC [33] | MIC [35]
64 µg/mL: MIC [24]
1 µg/mL: MIC [29]
137 µg/mL: HC50 at 1 h [19]
4 µg/mL: MIC [9] | MIC [16] | MIC [21] | MIC [38] | MIC [39]
8 µg/mL: MIC [18] | MIC [20] | MIC [34]
16 µg/mL: MIC [1] | MIC [2] | MIC [5] | MIC [7] | MIC [8] | MIC [10] | MIC [11] | MIC [12] | MIC [22] | MIC [23] | MIC [27] | MIC [31] | MIC [40]

CCCCCCCC[N+](C)(C)CC(=O)Nc1ccc(C(=O)/C=C/c2cccs2)cc1.[Cl-]
2 µg/mL: MIC [14] | MIC [16] | MIC [21] | MIC [40] | MIC [42]
1 µg/mL: MIC [9] | MIC [25] | MIC [27] | MIC [39] | MIC [41]
0.5 µg/mL: MIC [29] | MIC [37]
8 µg/mL: MIC [1] | MIC [2] | MIC [5] | MIC [7] | MIC [10] | MIC [11] | MIC [12] | MIC [17] | MIC [20] | MIC [22] | MIC [23] | MIC [24] | MIC [30] | MIC [31] | MIC [33] | MIC [34]
16 µg/mL: MIC [4] | MIC [26] | MIC [32] | MIC [35]
4 µg/mL: MIC [3] | MIC [8] | MIC [18] | MIC [28] | MIC [38]
133 µg/mL: HC50 at 1 h [19]
